# PGC1a acetyl inh: PGC1a acetylation modulation, inhibitor mode; U2OS PGC1a acetylation, AlphaScreen anti-acetyl-lysine; with virally co-expressed GCN5 acetyltransferase; 350,000 compounds, 0.17% hits; inhibition, % at 15.6 µM;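 active = every replicate shows inhibition of at least 40%; inconclusive = mean inhibition at least 40% but some replicate below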;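 note: 0% = neutral control wells and 100% = positive control wells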
# DENV2 CPE rescue: DENV2-induced cell death inhibition; 350,000 compounds, 1.7% hits; DENV2-infected cells, cytopathic effect rescue, plate reader; CPE inhibition, % at 9.99 µM; in the data active = CPE inhibition above about 20%, passing the limit was not always enough; inconclusive = no clear call, values can overlap the other calls; tested in BHK-21 cells;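 note: 0% = median of neutral control wells and 100% = median of positive control wells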
# Ecoli rRNA inh: selective bacterial rRNA inhibition in E. coli; 350,000 compounds, 1.6% hits; E. coli WT GFP vs humanized-ribosome RFP mutants, fluorescence, 24 h; active compounds read low; DMSO median 0, no signal -100; AID 720706; GFP signal change (wild-type ribosome), % (concentration not given with the values);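 active = significant combined selectivity score with lowered wild-type GFP, culture density cut under 30%, mutant RFP and density less affected; inactive = any of these conditions unmet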
# FN deposition inh: fibronectin deposition inhibition; AH1F fibroblasts, Alexa488-fibronectin deposition fluorescence, overnight; inhibition, % at 12.6 µM; 350,000 compounds, 0.086% hits;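 active = mean inhibition across replicates of 30% or more, regardless of how many single replicates reach that level; inconclusive = mean under 30% yet at least half of replicates reach 30%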;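 note: positive control wells lacked labelled fibronectin entirely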
#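 Material – AH1F fibroblast monolayer, labelled fibronectin deposition · Reagent – labelled fibronectin 24 nM · Timing – 1 h adhesion, overnight exposure · Measured by – fluorescence at 485 nm excitation, 525 nm emission · Read-out – inhibition of fibronectin deposition signal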
# PglD inh: PglD (C. jejuni) enzyme inhibition. purified PglD enzyme, DTNB colorimetric CoA detection. inhibition, % at 12.5 µM. 360,000 compounds, 0.098% hits; in the data active = inhibition above about 16%, passing the limit was not always enough; inconclusive = no clear call, values can overlap the other calls
# HIV Env fusion: blocks HIV Env-driven cell-cell fusion. HeLa-JRFL Env/CEM21 cell fusion, luciferase. inhibition, % at 12.3 µM. 360,000 compounds, 1.1% hits. AID 651610;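 active = mean replicate inhibition score of at least 50 and every replicate individually at or above 50; inconclusive = only one of the two criteria met; inactive = mean below 50 and not all replicates reaching 50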;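 note: 0% = plate neutral controls and 100% = maraviroc near 300 nM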
# HepG2 cytotox: HepG2 cell cytotoxicity | shares compounds with Ecoli rRNA inh | HepG2 viability, ATP luminescence, 72 h | activity change, negative = cytotoxicity, unspecified at 26 µM | 30 tested, under 10 active;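 active = compounds whose fitted half-maximal signal-loss concentration is at most twice their highest valid dose; inconclusive = flat curve with 30 to 70% signal loss, or poor fit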
# AID977621: growth inhibition of wild-type GFP E. coli, dose response, H69 mutant RFP, cherry-pick | shares compounds with Ecoli rRNA inh | activity change, negative = inhibition at 50 µM | 1,900 tested, under 10 active | AID 977621 | E. coli wild-type GFP strain growth, fluorescence, 24 h;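 active = Wild-type ribosome reporter drop at least double the humanized mutant ribosome reporter drop, growth loss under a set limit; inconclusive = no clear call, values can overlap the other calls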;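 note: wild-type GFP and H69 mutant RFP strains grown together 50/50 in each well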
# AID977628: E. coli growth inhibition, wild-type GFP versus h24 humanized RFP strain, dose response, h24 mutant RFP vs wild-type GFP, cherry-pick; shares compounds with Ecoli rRNA inh; E. coli WT GFP strain growth, fluorescence, 24 h; activity change, negative = inhibition at 50 µM; 1,900 tested, under 10 active;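 active = compound lowering the normal-ribosome reporter at least twice as much as the humanized-ribosome reporter, growth loss under a set limit; inconclusive = no clear call, values can overlap the other calls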;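 note: wild-type GFP and h24 humanized RFP strains co-cultured 1 to 1 per well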
# Numbers without * were called inactive; ? = inconclusive; . = not tested or not shown; [ ] = remark or other dose. An excerpt weighted towards active compounds, which were near 3.5% of everything screened.
SMILES,PGC1a acetyl inh,DENV2 CPE rescue,Ecoli rRNA inh,FN deposition inh,PglD inh,HIV Env fusion,AID977621,AID977628,others
O=C(c1cc(S(=O)(=O)N2CCOCC2)ccc1Cl)N1CCc2ccccc2C1,5,-1,-20*,3,-4,-6,-12,-9.1,
C[C@@H]1CN([C@@H](C)CO)S(=O)(=O)c2ccc(C#CCN(C)C)cc2O[C@@H]1CN(C)C(=O)c1ccccc1F,-5,3,7,1,0,-4[16.7 µM],.,.,
O=C(O)CCN(Cc1ccccc1)S(=O)(=O)c1ccc(Cl)cc1F,7,3,-20*,0,.,-3,-5.9,?,
Cc1cc(C)c(OCCNC(=O)c2ccccc2Sc2ccccc2C#N)c(C)c1,-6,-13,-25*,12,.,15,.,.,HepG2 cytotox=21
C[C@@H]1CN([C@H](C)CO)S(=O)(=O)c2ccc(C#CC3CCCC3)cc2O[C@H]1CN(C)C(=O)c1cccc(F)c1,16,.,1,.,.,44[16.7 µM],.,.,
CNC[C@@H]1Oc2ccc(NC(=O)Nc3ccc(F)cc3)cc2C(=O)N([C@@H](C)CO)C[C@H]1C,-6,12,0,-12,0,.,.,.,
Cc1ccc(NC(=O)c2cccs2)cc1[N+](=O)[O-],2,8,-28*,.,.,-10,-1.9,.,
CCCNC(=O)N1C[C@H](O)COC[C@H]2O[C@H](CC(=O)N3CCN(C)CC3)CC[C@@H]21,3,-8,17,7,0,-37[16.7 µM],.,.,
COc1ccc(NC(=O)c2ccc(-c3ccc([N+](=O)[O-])cc3)o2)cc1,-5,1,-26*,6,3,-4,.,?,
C[C@@H]1CN([C@@H](C)CO)C(=O)c2cc(NC(=O)Cn3cnnn3)ccc2O[C@@H]1CN(C)Cc1ccccc1,.,0,1,.,1,6[16.7 µM],.,.,
O=C(Nc1ccc(OCC(F)(F)C(F)F)c(C(F)(F)F)c1)c1ccccc1,-3,.,.,.,-2,.,.,.,
CC(C)(C)c1ccc(N2C(=O)CSC2c2cccnc2)cc1 (centres undefined),.,0,-19*,0,-8,-2,-10,.,
C[C@@H]1CN([C@H](C)CO)C(=O)c2cccc(NC(=O)C3CCCCC3)c2O[C@H]1CN(C)S(=O)(=O)c1ccc(F)cc1,4,-1,2,.,0,.,.,.,
CC(C)NC(=O)N1C[C@@H]2[C@H](c3ccccc31)[C@H](CO)N2C(=O)NC(C)C,5,-7,0,.,0,.,.,.,
O=C(N[C@H]1CC[C@@H](CCNC(=O)C2CC2)O[C@@H]1CO)c1ccncc1,-4,-1,3,.,-3,23[16.7 µM],.,.,
Cc1ccc(NC(=O)c2ccc([N+](=O)[O-])o2)c(C)c1,-21,-2,-33*,.,-2,-12,.,-16,
CO[C@H]1CN(C)C(=O)c2ccc(NS(C)(=O)=O)cc2OC[C@@H](C)N(C(=O)C2CCCC2)C[C@H]1C,.,1,-1,-1,-4,.,.,.,
COc1ccc2c3c([nH]c2c1)[C@H](CO)N(C(=O)c1cccnc1)CC31CCN(Cc2cccnc2)CC1,-4,4,0,.,.,.,.,.,
CC1Sc2ccc(S(=O)(=O)NCc3ccccc3)cc2NC1=O (centres undefined),-15,-3,-21*,8,1,2,-14,.,
CCn1ccnc1CN1CCCC(C(=O)c2ccc3cc(OC)ccc3c2)C1 (centres undefined),-8,-4,-33*,-17,4,14,-5.8,-3.3,
O=C(C[C@@H]1C[C@H]2c3cc(NC(=O)NC4CCCCC4)ccc3O[C@H]2[C@H](CO)O1)NCCc1ccccc1,12,-3,0,.,5,2[16.7 µM],.,.,
CC(C)Oc1ccc(C(CC(=O)O)NC(=O)C(Sc2ccccc2)c2ccccc2)cc1 (centres undefined),7,2,-27*,5,6,-3,-16,.,
Nc1nc2ccccc2n1CCOc1ccc(F)cc1,-1,8,-21*,4,-7,16,-6.1,-14,
